According to ChEMBL document CHEMBL2417487, “Asteriscane-type sesquiterpenoids from the soft coral Sinularia capillosa” (J Nat Prod, 2013):
Values after ≈ are worked out from the molar mass of the structure shown.

Tests used:
Amphibalanus amphitrite = assay: Antifouling activity against barnacle Balanus amphitrite Darwin; type: functional, organism-based
Outline: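 Barnacle nauplii were reared to cyprids at 26−28 °C and fed Chaetoceros gracilis, reaching the cyprid stage within four days. Fresh cyprids were used for testing, and the value is reported as IC50.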

BGC-823 = assay: Cytotoxicity against human BGC823 cells by MTT assay; type: functional, cell-based
SK-OV-3 = assay: Cytotoxicity against human SKOV3 cells by MTT assay; type: functional, cell-based
A549 = assay: Cytotoxicity against human A549 cells by MTT assay; type: functional, cell-based
HCT-8 = assay: Cytotoxicity against human HCT8 cells by MTT assay; type: functional, cell-based
HepG2 = assay: Cytotoxicity against human HepG2 cells by MTT assay; type: functional, cell-based
[1] = Antiinflammatory activity in BALB/c mouse splenocytes assessed as inhibition of LPS-induced TNFalpha production at 10 uM after 24 hrs; type: functional; details: Splenocyte
Outline: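 BALB/c mouse splenocyte suspensions were cultured in RPMI 1640 with 10% FBS. Compounds were dissolved in DMSO and given at 10 μM for 24 h, followed by LPS stimulation at 1 μg/mL. NK-007 at 100 nM served as positive control. TNF-α in culture supernatants was measured with cytometric bead array kits and reported as inhibitory rate.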

| Compound | EC50 (Amphibalanus amphitrite) | IC50 (BGC-823) | IC50 (SK-OV-3) | IC50 (A549) | IC50 (HCT-8) | IC50 (HepG2) | IC50 (Amphibalanus amphitrite) | inhibition at 10 µM [1] |
| --- | --- | --- | --- | --- | --- | --- | --- | --- |
| CC(=O)CC/C=C(/C)C[C@@H]1CC(C)(C)CC1=O | 13.9 µg/mL (≈ 58.8 µM) |  |  |  |  |  |  |  |
| CC1=C[C@]2(O)CC(C)(C)C[C@]23O[C@@]1(O)CC[C@H]3C |  | > 10 µg/mL | > 10 µg/mL | > 10 µg/mL | > 10 µg/mL | > 10 µg/mL |  |  |
| CC1=C[C@@]23CC(C)(C)C[C@@]2(O)[C@H](C)CC[C@@H]1O3 |  | > 10 µg/mL | > 10 µg/mL | > 10 µg/mL | > 10 µg/mL | > 10 µg/mL |  |  |
| CC1=CC2=CC(C)(C)C[C@@]23O[C@]1(O)CC[C@H]3C |  | > 10 µg/mL | > 10 µg/mL | > 10 µg/mL | > 10 µg/mL | > 10 µg/mL |  |  |
| CC1(C)CC2=C[C@@](C)(O)[C@@]3(O)CC[C@@](C)(O)[C@]2(C1)O3 |  | > 10 µg/mL | > 10 µg/mL | > 10 µg/mL | > 10 µg/mL | > 10 µg/mL |  |  |
| CC(=O)CC/C=C(/C)CC1=CC(C)(C)CC1=O |  | > 10 µg/mL | > 10 µg/mL | > 10 µg/mL | > 10 µg/mL | > 10 µg/mL |  |  |
| C/C(=C/CC[C@H](C)O)CC1=CC(C)(C)CC1=O |  | > 10 µg/mL | > 10 µg/mL | > 10 µg/mL | > 10 µg/mL | > 10 µg/mL |  |  |
| CC(=O)/C=C1/CC(C)(C)C[C@]12OC(=O)CC[C@H]2C |  | > 10 µg/mL | > 10 µg/mL | > 10 µg/mL | > 10 µg/mL | > 10 µg/mL |  |  |
| CC(=O)C[C@@H]1CC(C)(C)C=C1[C@]1(C)CCC(=O)O1 |  | > 10 µg/mL | > 10 µg/mL | > 10 µg/mL | > 10 µg/mL | > 10 µg/mL |  |  |
| C[C@@H]1CCC(=O)[C@](C)(O)/C=C2/CC(C)(C)C[C@@H]21 |  | > 10 µg/mL | > 10 µg/mL | > 10 µg/mL | > 10 µg/mL | > 10 µg/mL | 9.7 µM |  |
| C/C1=C/C2=C(CC(C)(C)[C@@H]2O)[C@H](C)CC[C@@H]1O |  | > 10 µg/mL | > 10 µg/mL | > 10 µg/mL | > 10 µg/mL | > 10 µg/mL |  | 16% |
| C/C1=C/C2=C(CC(C)(C)[C@H]2O)[C@H](C)CC[C@@H]1O |  | > 10 µg/mL | > 10 µg/mL | > 10 µg/mL | > 10 µg/mL | > 10 µg/mL |  |  |
| C/C1=C/C2=C(CC(C)(C)C2=O)[C@H](C)CC[C@@H]1O |  | > 10 µg/mL | > 10 µg/mL | > 10 µg/mL | > 10 µg/mL | > 10 µg/mL |  |  |
| C/C1=C/[C@]23O[C@]2(CC(C)(C)C3=O)[C@H](C)CC[C@@H]1O |  | > 10 µg/mL | > 10 µg/mL | > 10 µg/mL | > 10 µg/mL | > 10 µg/mL |  |  |
| C/C1=C/C2=C(CC(C)(C)C2=O)[C@H](C)CCC1=O |  | > 10 µg/mL | > 10 µg/mL | > 10 µg/mL | > 10 µg/mL | > 10 µg/mL |  |  |
| C/C1=C/C2=CC(C)(C)C[C@@]2(OO)[C@H](C)CC[C@@H]1O |  | > 10 µg/mL | > 10 µg/mL | > 10 µg/mL | > 10 µg/mL | > 10 µg/mL |  |  |
| C/C1=C/C2=CC(C)(C)C[C@]2(OO)[C@H](C)CC[C@@H]1O |  | > 10 µg/mL | > 10 µg/mL | > 10 µg/mL | > 10 µg/mL | > 10 µg/mL |  |  |
| C[C@@H]1CC[C@]2(O)O[C@]13CC(C)(C)CC3=C[C@@]2(C)O |  | > 10 µg/mL | > 10 µg/mL | > 10 µg/mL | > 10 µg/mL | > 10 µg/mL | 54 µM | 21% |
| C[C@@H]1CC[C@]2(O)O[C@]13CC(C)(C)[C@H](O)C3=C[C@@]2(C)O |  | > 10 µg/mL | > 10 µg/mL | > 10 µg/mL | > 10 µg/mL | > 10 µg/mL |  |  |
| CC(=O)CC/C=C(/C)C[C@H]1CC(C)(C)CC1=O [(-)-SINULARONE A] |  |  |  |  |  |  | 74 µM | 23% |
